Source: PubChem BioAssay (Broad Institute)
The list is not random: actives were taken first. Their share in the collection is about 2.9%.
Statin myotox sup: suppression of simvastatin myotoxicity; C2C12 myotubes + simvastatin, ATP luminescence, 48 h; scaled: DMSO 0, geranylgeraniol control 100; 330,000 tested, 0.78% active; rescue of ATP level, % at 7.49 µM; AID 602340;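 active = mean ATP rescue above about 67%, or every replicate alone reaching that limit, limit read from the data, passing the limit was not always enough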;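 also: myotubes were challenged with 10 µM simvastatin during compound exposure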
SIRT5 block: sirtuin-5 (human) deacylase inhibition | Purified SirT5, succinyl-peptide AMC, trypsin-coupled fluorescence | AID 652115 | 330,000 tested, 1.1% active | inhibition, % at 15 µM | Q9NXA8; in the data active = inhibition above about 15%
PGC1a acetyl inh: PGC1a acetylation modulation, inhibitor mode. U2OS PGC1a acetylation, AlphaScreen anti-acetyl-lysine; with virally co-expressed GCN5 acetyltransferase. AID 651687. 350,000 tested, 0.17% active. inhibition, % at 15.6 µM;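 active = every replicate shows inhibition of at least 40%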;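 also: 0% = neutral control wells and 100% = positive control wells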
DENV2 CPE: protects cells from dengue virus 2 cytopathic effect. DENV2-infected cells, cytopathic effect rescue, plate reader. CPE inhibition, % at 9.99 µM. 350,000 tested, 1.7% active. AID 651640; in the data active = CPE inhibition above about 20%, passing the limit was not always enough; tested in BHK-21 cells;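 also: 0% = median of neutral control wells and 100% = median of positive control wells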
S100A4 MyoIIA: S100A4-myosin IIA interaction inhibition | inhibition, % at 10.7 µM | P26447 | 360,000 tested, 0.14% active | S100A4/TAMRA-MyoIIA peptide fluorescence polarization | AID 652163;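 active = mean inhibition of at least 70% across replicates, with every replicate also reaching that level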
Target sequence (P26447 whole entry, looked up): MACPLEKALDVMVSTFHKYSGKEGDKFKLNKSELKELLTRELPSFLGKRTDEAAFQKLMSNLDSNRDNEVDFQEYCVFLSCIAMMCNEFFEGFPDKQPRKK
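Test system: S100A4 monomer protein; Medium: HEPES pH 7.2 with CaCl2, KCl, NaCl, DTT, Triton; Probe or stimulus: TAMRA-labelled myosin IIA heavy-chain peptide probe, 5 nM; Doses: one dose per compound; Times: polarization read 5 min after assay mix addition, stable 5–60 min; Benchmarks: neutral control DMSO, positive control TFP.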
COX5a expr inh: inhibitors of PGC-1a target COX5a expression in C2C12 myotubes. shares compounds with PGC1a acetyl inh. C2C12 myotubes PGC-1a adenovirus, COX5a qPCR. maximal activity, %. 45 tested, under 10 active. AID 743461;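 active = fitted dose curve reaching 40% activity at or below the highest valid dose tested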
AID743468: change in PGC-1a target gene PDK4 expression, dose response, C2C12 myotubes, RT-qPCR, cherry-pick; shares compounds with PGC1a acetyl inh; PGC-1a adenovirus, PDK4 mRNA qPCR; PDK4 expression increase, % at 19.5 µM; 45 tested, under 10 active; AID 743468;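 active = fitted curve reaching a 40% PDK4 expression rise at or below the top valid tested dose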
Numbers without * were called inactive.

`CC(=O)OC1(Cc2ccccc2)CN2CCC1c1ccccc12` (stereo not given) gave Statin myotox sup 114* and PGC1a acetyl inh -24.
`CN(C)CC1CSCCC1(O)c1ccc(Cl)cc1` (stereo not given) gave Statin myotox sup 4 and PGC1a acetyl inh -9.
C/C=C/c1ccc(C2[C@@H]3CN(Cc4cccnc4)C[C@H]2N3)cc1 (stereo not given in full) was read as SIRT5 block -1, PGC1a acetyl inh -8, DENV2 CPE 10 and S100A4 MyoIIA 2.
Screening CC(=O)C1CCC2(O)C3CCC4=CC(=O)CCC4(C)C3CCC12C (stereo not given) returned Statin myotox sup -2, SIRT5 block 3, DENV2 CPE -8 and S100A4 MyoIIA -2.
Screening C[C@@H]1O[C@@H](O[C@H]2C[C@@H](O)[C@]3(CO)[C@H]4[C@H](O)C[C@]5(C)[C@@H](C6COC(=O)C6)CC[C@]5(O)[C@@H]4CC[C@]3(O)C2)[C@H](O)[C@H](O)[C@H]1O (stereo not given in full) returned Statin myotox sup 5, SIRT5 block -4, PGC1a acetyl inh 0, DENV2 CPE -4 and S100A4 MyoIIA -4.
CCn1nc(/C=C/c2ccccc2)nc2c(=O)n(C)c(=O)nc1-2 was read as SIRT5 block 12, PGC1a acetyl inh 69*, DENV2 CPE -1, S100A4 MyoIIA 2, COX5a expr inh -56 and AID743468 -55.
For O=C(O)[C@H]1[C@H](CO)[C@H]2Cn3c(ccc(-c4ccccc4F)c3=O)[C@@H]1N2C(=O)Nc1ccccc1 the results were Statin myotox sup -19, SIRT5 block -15, DENV2 CPE -15 and S100A4 MyoIIA 35.
`CCOCCN1CCC(OC(C)=O)C(C)C1` (stereo not given) gave Statin myotox sup -9 and PGC1a acetyl inh 42*.
For C[C@@H]1O[C@@H](O[C@@H]2C=C3CC[C@@H]4C(CC[C@]5(C)[C@@H](c6ccc(=O)oc6)CC[C@]45O)[C@@]3(C)CC2)[C@H](O)[C@H](O)[C@H]1O (stereo not given in full) the results were Statin myotox sup 9, PGC1a acetyl inh 67*, DENV2 CPE -6 and S100A4 MyoIIA -2.
`COC(=O)[C@@H]1N[C@@H]2c3ccc(C4=CCCC4)c(=O)n3C[C@@H]2[C@H]1CO` gave Statin myotox sup 8, SIRT5 block -7, DENV2 CPE -16 and S100A4 MyoIIA -1.
Screening COc1ccc(C#Cc2ccc([C@@H]3[C@@H](CO)N4CCCCN(C(=O)Cc5ccncc5)C[C@@H]34)cc2)cc1 returned SIRT5 block 6, PGC1a acetyl inh 11, DENV2 CPE 36* and S100A4 MyoIIA -14.
For COc1ccc(C#Cc2ccc([C@H]3[C@@H](CO)N4CCCCN(C(=O)Cc5ccncc5)C[C@@H]34)cc2)cc1 the results were SIRT5 block -1, PGC1a acetyl inh 16, DENV2 CPE -4 and S100A4 MyoIIA -12.
NCCc1ccccc1 was read as Statin myotox sup 0, SIRT5 block 0, PGC1a acetyl inh -5, DENV2 CPE 43* and S100A4 MyoIIA 2.
